Measurements: ChEMBL document CHEMBL1145336, “1-aryl-3-(4-pyridine-2-ylpiperazin-1-yl)propan-1-one oximes as potent dopamine D4 receptor agonists for the treatment of erectile dysfunction” (J Med Chem, 2006)
Calls of active or inactive are those of the source. No cut-off for these calls is given here.

Experiments:
[1] = Half life in rat at 1 mg/kg, po; type: ADME, organism-based; set-up: dose 1 mg/kg, route oral; details: in vivo
Procedure, shortened: (§1)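 Pharmacokinetics in rat and dog after a 1 mg/kg dose given subcutaneously or orally. Oral bioavailability (F, %), volume of distribution (Vβ, L/kg) and half-life (T1/2, h) were determined.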

Rattus norvegicus [2] = assay: Volume of distribution in rat at 1 mg/kg, sc; type: ADME, organism-based; set-up: dose 1 mg/kg, route subcutaneous; details: in vivo; procedure, shortened: as §1
Canis familiaris [3] = species on record: Canis familiaris; assay: Prolongation of canine cardiac Purkinje fiber repolarization; type: functional, Canis lupus familiaris
Mus musculus [4] = assay: Lowering of hypoactivity in mouse at 10 umol/kg by Irvin test; type: functional, organism-based
[5] = Bioavailability in rat at 1 mg/kg, po; type: ADME, organism-based; details: in vivo; procedure, shortened: as §1
Mus musculus [6] = assay: Lowering of piloerection in mouse at 10 umol/kg by Irvin test; type: functional, organism-based
[7] = Bioavailability in dog at 1 mg/kg, po; type: ADME, organism-based, Canis lupus familiaris; details: in vivo; procedure, shortened: as §1
Mustela putorius furo = assay: Emetic activity in ferret at 0.03 to 3 umol/kg, sc; type: functional, organism-based
Rattus norvegicus [8] = assay: Activity against penile erection in Wistar rat at 0.03 umol/kg, sc; type: functional
Procedure, shortened: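 Male Wistar rats, dosed subcutaneously, were weighed and adapted to a red-lit testing room for 60 min; experiments ran between 9:00 a.m. and 3:00 p.m. Erections were counted by direct observation for 60 min after dosing. The share of animals with one or more erections was reported as incidence (percent), n = 8-30 rats.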

[9] = Half life in rat at 1 mg/kg, sc; type: ADME, organism-based; set-up: dose 1 mg/kg, route subcutaneous; details: in vivo; procedure, shortened: as §1
Mus musculus [10] = assay: Lowering of ptosis in mouse at 10 umol/kg by Irvin test; type: functional, organism-based
Canis familiaris [11] = assay: Volume of distribution in dog at 1 mg/kg, sc; type: ADME, organism-based, Canis lupus familiaris; set-up: dose 1 mg/kg, route subcutaneous; details: in vivo; procedure, shortened: as §1
D(4) dopamine receptor [12] = target: T1, D(4) dopamine receptor (Homo sapiens, UniProt P21917); assay: Displacement of [3H]A-369508 from human recombinant D4.4 receptor expressed in HEK293 cell membrane; type: cell membranes
T1 sequence (P21917 whole entry): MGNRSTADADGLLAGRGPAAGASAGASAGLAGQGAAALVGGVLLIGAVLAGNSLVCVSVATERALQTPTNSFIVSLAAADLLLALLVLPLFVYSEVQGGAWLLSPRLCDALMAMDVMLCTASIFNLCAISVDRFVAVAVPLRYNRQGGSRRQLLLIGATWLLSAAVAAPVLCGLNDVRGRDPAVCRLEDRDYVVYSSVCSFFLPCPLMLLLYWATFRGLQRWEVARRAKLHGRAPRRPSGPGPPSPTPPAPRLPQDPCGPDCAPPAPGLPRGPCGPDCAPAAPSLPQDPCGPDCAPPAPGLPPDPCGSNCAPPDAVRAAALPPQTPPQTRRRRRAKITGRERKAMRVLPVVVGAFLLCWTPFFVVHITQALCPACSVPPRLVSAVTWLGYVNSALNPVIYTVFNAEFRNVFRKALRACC
Procedure, shortened: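 Competition binding against the D4-selective agonist radioligand [3H]-A-369508, using membranes from HEK-293 cells engineered to express human D4.4. Mean values (SEM, n ≥ 4).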

[13] = Half life in dog at 1 mg/kg, po; type: ADME, organism-based, Canis lupus familiaris; set-up: dose 1 mg/kg, route oral; details: in vivo; procedure, shortened: as §1
Mus musculus [14] = assay: Lowering of hypothermia in mouse at 10 umol/kg by Irvin test; type: functional, organism-based
D(2) dopamine receptor [15] = target: T2, D(2) dopamine receptor (Homo sapiens, UniProt P14416); assay: Displacement of [125I]PIPAT from human recombinant D2L receptor expressed in HEK293 cells
D(4) dopamine receptor [16] = target: T1, D(4) dopamine receptor; assay: Activity at human recombinant D4.4 receptor expressed in HEK293 cells by FLIPR assay; type: functional, cell-based
D(2) dopamine receptor [17] = target: T2, D(2) dopamine receptor; assay: Agonist activity at human recombinant D2 receptor expressed in HEK293 cells by FLIPR assay; type: functional, cell-based
Procedure, shortened: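 Calcium flux (FLIPR) in HEK-293 cells coexpressing recombinant human D2L with chimeric Gqo5. Efficacy is the maximal response relative to 10 µM dopamine (100%). EC50 is the concentration giving half-maximal stimulation. Values are means (SEM, n ≥ 3).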

[18] = Bioavailability in rat at 1 mg/kg, sc; type: ADME, organism-based; details: in vivo; procedure, shortened: as §1
D(2) dopamine receptor [19] = target: T2, D(2) dopamine receptor; assay: Antagonist activity at human recombinant D2 receptor expressed in HEK293 cells by FLIPR assay; type: functional, cell-based

T2 sequence (P14416 whole entry): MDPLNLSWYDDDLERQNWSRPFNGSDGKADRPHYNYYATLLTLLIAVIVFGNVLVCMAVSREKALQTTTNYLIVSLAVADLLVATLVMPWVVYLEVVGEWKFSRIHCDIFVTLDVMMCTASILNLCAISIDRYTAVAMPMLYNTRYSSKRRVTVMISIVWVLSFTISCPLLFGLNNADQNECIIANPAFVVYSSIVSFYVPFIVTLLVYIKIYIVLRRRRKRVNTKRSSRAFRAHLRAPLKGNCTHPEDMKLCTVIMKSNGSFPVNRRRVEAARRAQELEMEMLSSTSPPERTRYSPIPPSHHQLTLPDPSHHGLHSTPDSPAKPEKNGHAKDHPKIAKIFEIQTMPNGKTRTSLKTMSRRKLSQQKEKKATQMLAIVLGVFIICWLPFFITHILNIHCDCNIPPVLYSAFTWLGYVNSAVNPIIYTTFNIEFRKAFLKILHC

CO/N=C(\CCN1CCN(c2ccccn2)CC1)c1ccc(Cl)cc1
half-life [1]: 2.3 h
Vbeta (Rattus norvegicus [2]): 4.3 L/kg
Activity (Canis familiaris [3]): 14.7%
Activity (Mus musculus [4]): Active
bioavailability [5]: 16.3%
Activity (Mus musculus [6]): Active
bioavailability [7]: 39.8%
Activity (Mustela putorius furo): inactive
Activity (Rattus norvegicus [8]): 85%
half-life [9]: 1.9 h
Activity (Mus musculus [10]): Active
Vbeta (Canis familiaris [11]): 4.8 L/kg
Ki (D(4) dopamine receptor [12]): 38.2 nM
half-life [13]: 6.2 h
Activity (Mus musculus [14]): Active
Ki (D(2) dopamine receptor [15]): 63.8 nM
EC50 (D(4) dopamine receptor [16]): 37.6 nM
EC50 (D(2) dopamine receptor [17]): > 10000 nM
bioavailability [18]: 94.8%
IC50 (D(2) dopamine receptor [19]): > 10000 nM
